This is an account of results in BindingDB's records for doi:10.1021/acs.jmedchem.5b00085 (The Hong Kong Polytechnic University, 2015).

Tested on in the first data set: not listed separately
Kind of data set: Modulation of P-gp (unknown origin) transfected in human MDA435/LCC6MDR cells assessed as reversible of paclitaxel resistance measured as IC50 for paclitaxel at 1 uM after 5 days by CellTiter 96 Aqueous assay.
As for `COc1ccc(CC(=O)O[C@@H]2Cc3c(OC)cc(OC)cc3O[C@@H]2c2cc(OC)c(OC)c(OC)c2)cc1`, the IC50 – broadly, the concentration that gives 50% inhibition – was determined as 34 nM.

As to `COc1cc(OC)c2c(c1)O[C@H](c1cc(OC)c(OC)c(OC)c1)[C@H](OC(=O)Cc1ccc(OC)c(OC)c1)C2`, the IC50 turned out to be 32 nM. As to `CCOc1cc(C(=O)O[C@@H]2Cc3c(OC)cc(OC)cc3O[C@@H]2c2cc(OC)c(OC)c(OC)c2)cc(OCC)c1OCC`, the IC50 came out at 113 nM. Same read-out and setting: the figure for `C=CCOc1cc(C(=O)O[C@@H]2Cc3c(OC)cc(OC)cc3O[C@@H]2c2cc(OC)c(OC)c(OC)c2)cc(OCC=C)c1OCC=C` is 12 nM. On the same count and under the same terms, the figure for `COc1cc(OC)c2c(c1)O[C@H](c1cc(OC)c(OC)c(OC)c1)[C@@H](OC(=O)c1ccc(F)c(NC(=O)/C=C/c3cc(OC)c(OC)c(OC)c3)c1)C2=O` is 28 nM; for `COc1cc(OC)c2c(c1)O[C@H](c1cc(OC)c(OC)c(OC)c1)[C@H](OC(=O)c1cccc(F)c1)C2` it is 97 nM.

With `COc1cc(OC)c2c(c1)O[C@H](c1cc(OC)c(OC)c(OC)c1)[C@H](OC(=O)c1ccc(F)cc1)C2`, the half-maximal inhibitory concentration (IC50) was 53 nM.

Take `COc1ccc(C(=O)O[C@@H]2Cc3c(OC)cc(OC)cc3O[C@@H]2c2cc(OC)c(OC)c(OC)c2)cc1`: the IC50 came to 148 nM. Same read-out and setting: the same measure for `COc1cc(OC)c2c(c1)O[C@H](c1cc(OC)c(OC)c(OC)c1)[C@@H](OC(=O)c1ccc(F)c(NC(=O)c3ccc(OC)c(OC)c3)c1)C2=O`: 9.4 nM; for `COc1cc(OC)c2c(c1)O[C@H](c1cc(OC)c(OC)c(OC)c1)[C@H](OC(=O)c1ccc(OC)c(OC)c1)C2`: 20 nM; for `COc1cc(OC)c2c(c1)O[C@H](c1cc(OC)c(OC)c(OC)c1)[C@@H](OC(=O)c1ccc(F)c(NC(=O)c3cc(OC)c(OC)c(OC)c3)c1)C2=O`: 37 nM.

For `C=CCOc1cc(C(=O)O[C@H]2C(=O)c3c(OC)cc(OC)cc3O[C@@H]2c2cc(OC)c(OC)c(OC)c2)cc(OCC=C)c1OCC=C`, the IC50 came to 32 nM.

On to `COc1ccc(/C=C/C(=O)O[C@H]2C(=O)c3c(OC)cc(OC)cc3O[C@@H]2c2cc(OC)c(OC)c(OC)c2)cc1`, for which the IC50 stood at 41 nM.

Turning to `CC(=O)Oc1cc(OC(C)=O)c2c(c1)O[C@H](c1cc(OC(C)=O)c(OC(C)=O)c(OC(C)=O)c1)[C@H](OC(=O)c1cc(OC(C)=O)c(OC(C)=O)c(OC(C)=O)c1)C2`, the IC50 is 176 nM. Same read-out and setting: the same measure for `COc1cc(OC)c2c(c1)O[C@H](c1cc(OC)c(OC)c(OC)c1)[C@H](OC(=O)c1ccc(F)c(NC(=O)/C=C/c3cc(OC)c(OC)c(OC)c3)c1)C2`: 6.2 nM. The same measure, in the same setting: the figure for `COc1ccc(CCC(=O)O[C@@H]2Cc3c(OC)cc(OC)cc3O[C@@H]2c2cc(OC)c(OC)c(OC)c2)cc1` is 40 nM. Consider `COc1cc(OC)c2c(c1)O[C@H](c1cc(OC)c(OC)c(OC)c1)[C@H](OC(=O)CCc1ccc(OC)c(OC)c1)C2`, for which the IC50 worked out at 19 nM. Same read-out and setting: the figure for `COc1cc(OC)c2c(c1)O[C@H](c1cc(OC)c(OC)c(OC)c1)[C@H](OC(=O)CCc1cc(OC)c(OC)c(OC)c1)C2` is 18 nM; for `COc1ccc(/C=C/C(=O)O[C@@H]2Cc3c(OC)cc(OC)cc3O[C@@H]2c2cc(OC)c(OC)c(OC)c2)cc1` it is 22 nM. As for `O=C(O[C@@H]1Cc2c(O)cc(O)cc2O[C@@H]1c1cc(O)c(O)c(O)c1)c1cc(O)c(O)c(O)c1` [(-)-Epigallocatechin-3-o-gallate], the half-inhibitory concentration (IC50) was found to be 124 nM.

Molecular target in a further data set: not listed separately
Kind of data set: Modulation of MRP1 (unknown origin) transfected in human 2008/MRP1 cells assessed as potentiation of doxorubicin-induced cytotoxicity measured as doxorubicin IC50 at 1 uM after 5 days by MTS assay. For orientation: Tetrazolium assays rely on reduction of a dye to a coloured formazan, in cell work by metabolically active cells.
For `COc1cc(OC)c2c(c1)O[C@H](c1cc(OC)c(OC)c(OC)c1)[C@H](OC(=O)/C=C/c1cc(OC)c(OC)c(OC)c1)C2`, the IC50 amounted to 322 nM.

The target of the next data set is ATP-dependent translocase ABCB1 (Homo sapiens, UniProt P08183). Nature of the data set: Modulation of P-gp (unknown origin) transfected in human MDA435/LCC6MDR cells assessed as reversible of paclitaxel resistance measured as IC50 for paclitaxel at 10 uM after 5 days by CellTiter 96 Aqueous assay. The method in brief: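 They were held 5 days at 37 °C and viability read by CellTiter 96 AQueous (MTS). […] RF = IC50 of PTX without modulator / IC50 with modulator.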
Sequence of ATP-dependent translocase ABCB1 (P08183 whole entry): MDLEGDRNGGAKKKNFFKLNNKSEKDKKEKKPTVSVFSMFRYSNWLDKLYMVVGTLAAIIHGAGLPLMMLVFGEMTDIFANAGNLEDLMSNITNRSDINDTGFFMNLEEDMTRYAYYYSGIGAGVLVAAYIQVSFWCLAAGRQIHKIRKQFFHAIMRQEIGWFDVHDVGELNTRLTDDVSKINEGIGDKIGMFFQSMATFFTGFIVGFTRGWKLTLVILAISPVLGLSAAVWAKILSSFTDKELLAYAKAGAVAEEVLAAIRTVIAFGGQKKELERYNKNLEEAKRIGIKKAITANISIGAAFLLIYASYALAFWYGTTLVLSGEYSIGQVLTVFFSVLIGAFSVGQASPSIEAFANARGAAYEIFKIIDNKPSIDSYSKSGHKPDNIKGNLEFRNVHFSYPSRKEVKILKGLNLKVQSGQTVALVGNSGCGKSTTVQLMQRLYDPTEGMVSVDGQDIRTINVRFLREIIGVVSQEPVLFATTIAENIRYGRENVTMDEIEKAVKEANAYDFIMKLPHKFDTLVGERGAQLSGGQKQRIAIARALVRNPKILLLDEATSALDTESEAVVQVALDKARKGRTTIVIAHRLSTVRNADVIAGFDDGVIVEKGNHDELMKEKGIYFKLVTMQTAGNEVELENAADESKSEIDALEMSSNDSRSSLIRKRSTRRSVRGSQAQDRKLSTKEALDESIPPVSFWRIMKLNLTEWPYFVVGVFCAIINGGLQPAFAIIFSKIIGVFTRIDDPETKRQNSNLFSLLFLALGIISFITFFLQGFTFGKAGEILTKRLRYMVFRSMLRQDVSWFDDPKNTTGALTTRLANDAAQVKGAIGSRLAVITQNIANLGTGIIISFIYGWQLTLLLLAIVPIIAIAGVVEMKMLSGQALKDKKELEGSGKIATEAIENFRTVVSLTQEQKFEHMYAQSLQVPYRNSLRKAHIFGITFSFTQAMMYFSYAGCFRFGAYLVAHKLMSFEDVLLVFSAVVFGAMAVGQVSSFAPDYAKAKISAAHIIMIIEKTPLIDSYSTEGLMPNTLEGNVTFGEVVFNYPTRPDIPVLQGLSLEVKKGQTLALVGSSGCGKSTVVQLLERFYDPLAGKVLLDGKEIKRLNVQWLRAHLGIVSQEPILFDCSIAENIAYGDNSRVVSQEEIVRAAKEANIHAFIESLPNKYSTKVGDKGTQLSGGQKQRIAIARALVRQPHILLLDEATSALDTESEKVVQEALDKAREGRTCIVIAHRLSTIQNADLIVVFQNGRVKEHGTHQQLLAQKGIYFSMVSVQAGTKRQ
As to `O=C(O[C@@H]1Cc2c(O)cc(O)cc2O[C@@H]1c1cc(O)c(O)c(O)c1)c1cc(O)c(O)c(O)c1` [(-)-Epigallocatechin-3-o-gallate], the “IC50” value is on record as 123 nM.

Tested on in another data set: not listed separately
Kind of data set: Modulation of BCRP (unknown origin) transfected in human HEK293/R2 cells assessed as potentiation of topotecan-induced cytotoxicity measured as topotecan IC50 at 1 uM after 5 days by MTS assay.
On to `COc1cc(OC)c2c(c1)O[C@H](c1cc(OC)c(OC)c(OC)c1)[C@H](OC(=O)/C=C/c1cc(OC)c(OC)c(OC)c1)C2`, for which the IC50 was 357 nM.
